According to ChEMBL document CHEMBL3286116, “Synthesis, biological evaluation and structure-activity correlation study of a series of imidazol-based compounds as Candida albicans inhibitors” (Eur J Med Chem, 2014):
≈ marks a conversion by molar mass, not a printed value.

Experiments:
Format in all cases: functional
[1] = test system: Candida albicans; assay: Antifungal activity against Candida albicans ATCC 20891 after 48 hrs by CLSI broth microdilution method; conditions: ATCC 20891, 48 h
Procedure, shortened: (§1)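 Yeast CLSI broth microdilution (M27-A3). Compounds dissolved in DMSO at 100× the top test concentration, then diluted as serial two-fold dilutions in RPMI 1640 to final 0.125–64. Inoculum was 1.0–1.5 × 10^3 cells mL−1, incubated at 35 °C and read for growth at 48 h. MIC is the lowest concentration giving ≥50% growth inhibition versus growth control. Reported as the median of five replicates and as the geometric mean.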

[2] = test system: Candida albicans; assay: Antifungal activity against Candida albicans PMC 1011 after 48 hrs by CLSI broth microdilution method; conditions: PMC 1011, 48 h; procedure, shortened: as §1
[3] = test system: Candida albicans; assay: Antifungal activity against Candida albicans ATCC 10261 after 48 hrs by CLSI broth microdilution method; conditions: ATCC 10261, 48 h; procedure, shortened: as §1
[4] = test system: Cryptococcus neoformans; assay: Antifungal activity against Cryptococcus neoformans PMC 2107 after 72 hrs by CLSI broth microdilution method; conditions: PMC 2107, 72 h
Procedure, shortened: (§2)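 Cryptococcus neoformans tested by CLSI broth microdilution in RPMI 1640, with serial two-fold dilutions from DMSO stocks at 100× the top concentration, final 0.125–64. Inoculum was 1.0–1.5 × 10^3 cells mL−1 at 35 °C, with growth read at 72 h. MIC is the lowest concentration with ≥50% growth inhibition versus control. Median of five replicates, plus geometric mean.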

[5] = test system: Cryptococcus neoformans; assay: Antifungal activity against Cryptococcus neoformans DSM 11959 after 72 hrs by CLSI broth microdilution method; conditions: DSM 11959, 72 h; procedure, shortened: as §2
[6] = test system: Candida tropicalis; assay: Antifungal activity against Candida tropicalis PMC 0910 after 48 hrs by CLSI broth microdilution method; conditions: PMC 0910, 48 h; procedure, shortened: as §1
[7] = test system: Trichophyton mentagrophytes; assay: Antifungal activity against Trichophyton mentagrophytes PMC 6531 after 72 hrs by CLSI broth microdilution method; conditions: PMC 6531, 72 h
Procedure, shortened: (§3)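 Dermatophytes tested by CLSI broth microdilution for filamentous fungi (M38-A2). Serial two-fold dilutions of DMSO-dissolved compound in RPMI 1640, final 0.125–64. Inoculum was 0.4–5 × 10^4 CFU mL−1, incubated at 35 °C and read at 72 h. MIC80 is the lowest concentration giving ≥80% growth inhibition versus growth control. Median of five replicates, plus geometric mean.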

[8] = test system: Nakaseomyces glabratus; assay: Antifungal activity against Candida glabrata PMC 0807 after 48 hrs by CLSI broth microdilution method; conditions: PMC 0807, 48 h; procedure, shortened: as §1
[9] = test system: Cryptococcus neoformans; assay: Antifungal activity against Cryptococcus neoformans PMC 2123 after 72 hrs by CLSI broth microdilution method; conditions: PMC 2123, 72 h; procedure, shortened: as §2
[10] = test system: Cryptococcus neoformans; assay: Antifungal activity against Cryptococcus neoformans PMC 2103 after 72 hrs by CLSI broth microdilution method; conditions: PMC 2103, 72 h; procedure, shortened: as §2
[11] = test system: Trichophyton mentagrophytes; assay: Antifungal activity against Trichophyton mentagrophytes PMC 6503 after 72 hrs by CLSI broth microdilution method; conditions: PMC 6503, 72 h; procedure, shortened: as §3
[12] = test system: Candida albicans; assay: Antifungal activity against Candida albicans PMC 1040R after 48 hrs by CLSI broth microdilution method; procedure, shortened: as §1
[13] = test system: Candida albicans; assay: Antifungal activity against Candida albicans ATCC 90028 after 48 hrs by CLSI broth microdilution method; conditions: ATCC 90028, 48 h; procedure, shortened: as §1
[14] = test system: Nakaseomyces glabratus; assay: Antifungal activity against Candida glabrata PMC 0805 after 48 hrs by CLSI broth microdilution method; conditions: PMC 0805, 48 h; procedure, shortened: as §1
[15] = test system: Candida albicans; assay: Antifungal activity against Candida albicans ATCC 24433 after 48 hrs by CLSI broth microdilution method; conditions: ATCC 24433, 48 h; procedure, shortened: as §1
[16] = test system: Nakaseomyces glabratus; assay: Antifungal activity against Candida glabrata PMC 0853R after 48 hrs by CLSI broth microdilution method; procedure, shortened: as §1
[17] = test system: Cryptococcus neoformans; assay: Antifungal activity against Cryptococcus neoformans PMC 2111 after 72 hrs by CLSI broth microdilution method; conditions: PMC 2111, 72 h; procedure, shortened: as §2
[18] = test system: Nakaseomyces glabratus; assay: Antifungal activity against Candida glabrata PMC 0851R after 48 hrs by CLSI broth microdilution method; procedure, shortened: as §1
[19] = test system: Cryptococcus neoformans; assay: Antifungal activity against Cryptococcus neoformans PMC 2102 after 72 hrs by CLSI broth microdilution method; conditions: PMC 2102, 72 h; procedure, shortened: as §2
[20] = test system: Candida albicans; assay: Antifungal activity against Candida albicans PMC 1042R after 48 hrs by CLSI broth microdilution method; procedure, shortened: as §1
[21] = test system: Nannizzia gypsea; assay: Antifungal activity against Microsporum gypseum PMC 7331 after 72 hrs by CLSI broth microdilution method; conditions: PMC 7331, 72 h; procedure, shortened: as §3
[22] = test system: Nannizzia gypsea; assay: Antifungal activity against Microsporum gypseum DSM 3824 after 72 hrs by CLSI broth microdilution method; conditions: DSM 3824, 72 h; procedure, shortened: as §3
[23] = test system: Nannizzia gypsea; assay: Antifungal activity against Microsporum gypseum PMC 7303 after 72 hrs by CLSI broth microdilution method; conditions: PMC 7303, 72 h; procedure, shortened: as §3
[24] = test system: Nakaseomyces glabratus; assay: Antifungal activity against Candida glabrata PMC 0850R after 48 hrs by CLSI broth microdilution method; procedure, shortened: as §1
[25] = test system: Pichia kudriavzevii; assay: Antifungal activity against Candida krusei PMC 0613 after 48 hrs by CLSI broth microdilution method; conditions: PMC 0613, 48 h; procedure, shortened: as §1
[26] = test system: Candida albicans; assay: Antifungal activity against Candida albicans ATCC 76615 after 48 hrs by CLSI broth microdilution method; conditions: ATCC 76615, 48 h; procedure, shortened: as §1
[27] = test system: Trichophyton mentagrophytes; assay: Antifungal activity against Trichophyton mentagrophytes PMC 6552 after 72 hrs by CLSI broth microdilution method; conditions: PMC 6552, 72 h; procedure, shortened: as §3
[28] = test system: Candida parapsilosis; assay: Antifungal activity against Candida parapsilosis ATCC 22019 after 48 hrs by CLSI broth microdilution method; conditions: Lodderomyces parapsilosis, ATCC 22019, 48 h; procedure, shortened: as §1
[29] = test system: Candida tropicalis; assay: Antifungal activity against Candida tropicalis DSM 11953 after 48 hrs by CLSI broth microdilution method; conditions: DSM 11953, 48 h; procedure, shortened: as §1
[30] = test system: Candida albicans; assay: Antifungal activity against Candida albicans ATCC 10231 after 48 hrs by CLSI broth microdilution method; conditions: ATCC 10231, 48 h; procedure, shortened: as §1
[31] = test system: Trichophyton mentagrophytes; assay: Antifungal activity against Trichophyton mentagrophytes PMC 6509 after 72 hrs by CLSI broth microdilution method; conditions: PMC 6509, 72 h; procedure, shortened: as §3
[32] = test system: Candida albicans; assay: Antifungal activity against Candida albicans PMC 1041R after 48 hrs by CLSI broth microdilution method; procedure, shortened: as §1
[33] = test system: Nakaseomyces glabratus; assay: Antifungal activity against Candida glabrata PMC 0852R after 48 hrs by CLSI broth microdilution method; procedure, shortened: as §1
[34] = test system: Trichophyton mentagrophytes; assay: Antifungal activity against Trichophyton mentagrophytes DSM 4870 after 72 hrs by CLSI broth microdilution method; conditions: DSM 4870, 72 h; procedure, shortened: as §3
[35] = test system: Trichophyton mentagrophytes; assay: Antifungal activity against Trichophyton mentagrophytes PMC 6515 after 72 hrs by CLSI broth microdilution method; conditions: PMC 6515, 72 h; procedure, shortened: as §3
[36] = test system: Candida albicans; assay: Antifungal activity against Candida albicans ATCC 3153 after 48 hrs by CLSI broth microdilution method; conditions: ATCC 3153, 48 h; procedure, shortened: as §1
[37] = test system: Cryptococcus neoformans; assay: Antifungal activity against Cryptococcus neoformans PMC 2136 after 72 hrs by CLSI broth microdilution method; conditions: PMC 2136, 72 h; procedure, shortened: as §2
[38] = test system: Candida parapsilosis; assay: Antifungal activity against Candida parapsilosis DSM 11224 after 48 hrs by CLSI broth microdilution method; conditions: Lodderomyces parapsilosis, DSM 11224, 48 h; procedure, shortened: as §1
[39] = test system: Cryptococcus neoformans; assay: Antifungal activity against Cryptococcus neoformans PMC 2115 after 72 hrs by CLSI broth microdilution method; conditions: PMC 2115, 72 h; procedure, shortened: as §2
[40] = test system: Pichia kudriavzevii; assay: Antifungal activity against Candida krusei DSM 6128 after 48 hrs by CLSI broth microdilution method; conditions: DSM 6128, 48 h; procedure, shortened: as §1

OC(Cn1cncn1)(Cn1cncn1)c1ccc(F)cc1F [FLUCONAZOLE]
MIC50 [1]: 1 µg/mL (≈ 3.27 µM)
MIC50 [2]: 0.25 µg/mL (≈ 0.816 µM)
MIC50 [3]: 4 µg/mL (≈ 13.1 µM)
MIC50 [4]: 1 µg/mL (≈ 3.27 µM)
MIC50 [5]: 2 µg/mL (≈ 6.53 µM)
MIC50 [6]: 4 µg/mL (≈ 13.1 µM)
MIC80 [7]: 4 µg/mL (≈ 13.1 µM)
MIC50 [8]: 16 µg/mL (≈ 52.2 µM)
MIC50 [9]: 2 µg/mL (≈ 6.53 µM)
MIC50 [10]: 2 µg/mL (≈ 6.53 µM)
MIC80 [11]: 2 µg/mL (≈ 6.53 µM)
MIC50 [12]: 512 µg/mL (≈ 1670 µM)
MIC50 [13]: 0.5 µg/mL (≈ 1.63 µM)
MIC50 [14]: 1 µg/mL (≈ 3.27 µM)
MIC50 [15]: 0.5 µg/mL (≈ 1.63 µM)
MIC50 [16]: 32 µg/mL (≈ 104 µM)
MIC50 [17]: 1 µg/mL (≈ 3.27 µM)
MIC50 [18]: 128 µg/mL (≈ 418 µM)
MIC50 [19]: 4 µg/mL (≈ 13.1 µM)
MIC50 [20]: 16 µg/mL (≈ 52.2 µM)
MIC80 [21]: 16 µg/mL (≈ 52.2 µM)
MIC80 [22]: 16 µg/mL (≈ 52.2 µM)
MIC80 [23]: 16 µg/mL (≈ 52.2 µM)
MIC50 [24]: 32 µg/mL (≈ 104 µM)
MIC50 [25]: 8 µg/mL (≈ 26.1 µM)
MIC50 [26]: 0.5 µg/mL (≈ 1.63 µM)
MIC80 [27]: 8 µg/mL (≈ 26.1 µM)
MIC50 [28]: 2 µg/mL (≈ 6.53 µM)
MIC50 [29]: 1 µg/mL (≈ 3.27 µM)
MIC50 [30]: 2 µg/mL (≈ 6.53 µM)
MIC80 [31]: 1 µg/mL (≈ 3.27 µM)
MIC50 [32]: 32 µg/mL (≈ 104 µM)
MIC50 [33]: 16 µg/mL (≈ 52.2 µM)
MIC80 [34]: 16 µg/mL (≈ 52.2 µM)
MIC80 [35]: 8 µg/mL (≈ 26.1 µM)
MIC50 [36]: 16 µg/mL (≈ 52.2 µM)
MIC50 [37]: 2 µg/mL (≈ 6.53 µM)
MIC50 [38]: 1 µg/mL (≈ 3.27 µM)
MIC50 [39]: 4 µg/mL (≈ 13.1 µM)
MIC50 [40]: 16 µg/mL (≈ 52.2 µM)
